# Measured values as given in ChEMBL document CHEMBL4342528, “Discovery of a First-in-Class Protein Arginine Methyltransferase 6 (PRMT6) Covalent Inhibitor” (J Med Chem, 2020).
# pIC50: −log10 of the molar value. Activity calls are given as the source filed them. The rule behind the calls is not given here.
# Assays:
# [1] = biological target: T1, Protein arginine N-methyltransferase 6 (Homo sapiens, UniProt Q96LA8); assay: Inhibition of PRMT6 (unknown origin) assessed as reduction in incorporation of [3H]-labeled methyl group into biotinylated substrate using [3H-SAM] at 10 uM incubated for 1 hr by scintillation proximity assay
# T1 sequence (Q96LA8 whole entry, looked up): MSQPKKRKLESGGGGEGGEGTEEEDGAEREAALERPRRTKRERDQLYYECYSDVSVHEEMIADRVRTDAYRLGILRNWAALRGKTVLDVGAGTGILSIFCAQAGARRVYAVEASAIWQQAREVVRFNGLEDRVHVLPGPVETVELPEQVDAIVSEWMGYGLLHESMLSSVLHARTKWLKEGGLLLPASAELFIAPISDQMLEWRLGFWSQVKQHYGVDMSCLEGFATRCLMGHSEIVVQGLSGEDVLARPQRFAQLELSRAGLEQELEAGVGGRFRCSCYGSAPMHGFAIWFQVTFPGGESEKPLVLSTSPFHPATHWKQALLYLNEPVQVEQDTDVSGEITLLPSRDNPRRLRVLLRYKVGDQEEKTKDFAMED
# In short: (§1)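 Panel of 33 methyltransferases (22 PKMTs, 3 DNMTs, 8 PRMTs), each tested at 10 and 50 μM compound. Activity was read as ³H-methyl transfer from ³H-SAM in a radiometric assay done as previously described.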
# [2] = biological target: T1, Protein arginine N-methyltransferase 6; assay: Covalent binding affinity to human PRMT6 assessed as covalent adduct. formation at 300 uM pre-incubated for 1 hr by mass spectrometry
# In short: (§2)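 PRMT protein at 15 μM was incubated 1 h at room temperature with a 20-fold molar excess of inhibitor (300 μM). The reaction was quenched with 0.1% aqueous TFA, separated by HPLC (5–95% acetonitrile in water) and analysed by ESI time-of-flight LC/MS for protein–ligand adduct mass.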
# [3] = biological target: T2, Protein arginine N-methyltransferase 1 (Homo sapiens, UniProt Q99873); assay: Covalent binding affinity to human PRMT1 assessed as covalent adduct. formation at 300 uM pre-incubated for 1 hr by mass spectrometry; in short: as §2
# Target sequence in this assay (Q99873 whole entry, looked up): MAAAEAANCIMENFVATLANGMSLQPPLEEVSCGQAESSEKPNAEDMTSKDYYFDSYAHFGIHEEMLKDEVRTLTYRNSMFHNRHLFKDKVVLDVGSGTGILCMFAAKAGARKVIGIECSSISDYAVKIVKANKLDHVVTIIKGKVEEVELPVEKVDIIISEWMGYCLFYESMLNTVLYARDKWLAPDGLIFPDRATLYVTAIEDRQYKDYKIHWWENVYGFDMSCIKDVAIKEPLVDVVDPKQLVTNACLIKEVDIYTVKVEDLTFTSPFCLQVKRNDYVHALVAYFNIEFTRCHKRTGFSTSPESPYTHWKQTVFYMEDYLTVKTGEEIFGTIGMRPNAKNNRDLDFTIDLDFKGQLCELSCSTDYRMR
# [4] = biological target: T2, Protein arginine N-methyltransferase 1; assay: Inhibition of human PRMT1 using [3H]SAM as donor and [3H]methylated biotin-labeled peptide as substrate by scintillation proximity assay
# Target sequence in this assay (Q99873 whole entry): as the sequence (Q99873 whole entry, looked up) above
# Homo sapiens [5] = species: Homo sapiens; assay: Selectivity index, ratio of IC50 for human PRMT4 to IC50 for human PRMT6
# Homo sapiens [6] = species: Homo sapiens; assay: Selectivity index, ratio of IC50 for human PRMT8 to IC50 for human PRMT6
# In short: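 Radiometric SPA: ³H-methyl transfer from ³H-SAM to biotin-labeled peptide, captured on streptavidin/scintillant-coated plate, counts per minute read; substrate and cofactor each at their Km for the enzyme; compound titrated; IC50 from triplicate determinations, mean ± SD.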
# [7] = biological target: T2, Protein arginine N-methyltransferase 1; assay: Inhibition of PRMT1 in human MCF7 cells assessed as reduction in H4R3me2a levels incubated for 2 days by fluorescence based assay; assay type: cell-based
# In short: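 MCF7 cells with endogenous PRMT1 were treated with compound for 2 days, with MS023 (1 μM) as positive control. The H4R3me2a fluorescence signal was normalized to H4 and fitted nonlinearly to give IC50.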
# [8] = biological target: T3, Protein arginine N-methyltransferase 3 (Homo sapiens, UniProt O60678); assay: Inhibition of PRMT3 (unknown origin) expressed in HEK293T cells were co-transfected with GFP-tagged histone H4 peptide assessed as reduction in H4R3 arginine asymmetric dimethylation at 0.2 to 20 uM incubated for 20 hrs; assay type: cell-based
# T3 sequence (O60678 2-531 limits assumed): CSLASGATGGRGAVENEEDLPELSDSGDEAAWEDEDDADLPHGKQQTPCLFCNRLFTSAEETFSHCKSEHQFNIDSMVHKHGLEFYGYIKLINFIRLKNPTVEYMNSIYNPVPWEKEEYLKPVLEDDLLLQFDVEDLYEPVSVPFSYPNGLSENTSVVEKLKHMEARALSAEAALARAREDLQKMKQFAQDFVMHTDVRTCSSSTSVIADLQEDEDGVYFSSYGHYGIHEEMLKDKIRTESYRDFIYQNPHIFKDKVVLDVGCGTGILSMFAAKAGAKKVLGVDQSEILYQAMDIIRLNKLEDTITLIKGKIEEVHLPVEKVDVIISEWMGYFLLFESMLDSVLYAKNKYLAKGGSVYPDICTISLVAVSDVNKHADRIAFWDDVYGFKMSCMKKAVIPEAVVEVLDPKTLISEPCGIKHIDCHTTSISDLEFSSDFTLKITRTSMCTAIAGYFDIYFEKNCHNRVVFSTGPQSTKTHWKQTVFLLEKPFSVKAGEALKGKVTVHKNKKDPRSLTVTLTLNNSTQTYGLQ
# MCF7 = assay: Toxicity in human MCF7 cells assessed as reduction in cell viability up to 20 uM incubated for 3 days by CCK8 assay; assay type: cell-based; details: mcf7, 72 h
# In short: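 Cells seeded 1×10^4 per well in triplicate, treated after 24 h with serial dilutions from 20 μM for 3 days; CCK-8 (WST-8) added, 4 h at 37 °C, absorbance at 450 nm; mean ± SD of three replicate experiments.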
# [9] = biological target: Protein arginine N-methyltransferase 8 (Homo sapiens, UniProt Q9NR22); assay: Inhibition of PRMT8 (unknown origin) assessed as reduction in incorporation of [3H]-labeled methyl group into biotinylated substrate using [3H-SAM] at 10 uM incubated for 1 hr by scintillation proximity assay; in short: as §1
# Sequence of Protein arginine N-methyltransferase 8 (Q9NR22 2-394 limits assumed): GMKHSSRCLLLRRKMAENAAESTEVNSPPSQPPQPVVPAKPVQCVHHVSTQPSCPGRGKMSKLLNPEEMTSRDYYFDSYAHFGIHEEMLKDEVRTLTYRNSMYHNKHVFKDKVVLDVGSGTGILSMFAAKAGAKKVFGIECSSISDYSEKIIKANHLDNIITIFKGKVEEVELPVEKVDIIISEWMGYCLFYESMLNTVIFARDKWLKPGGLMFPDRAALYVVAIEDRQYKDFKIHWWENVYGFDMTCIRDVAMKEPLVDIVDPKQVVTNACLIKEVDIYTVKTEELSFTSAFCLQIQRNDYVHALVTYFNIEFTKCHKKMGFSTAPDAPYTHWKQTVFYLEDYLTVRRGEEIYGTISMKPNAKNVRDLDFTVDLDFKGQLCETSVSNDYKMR
# [10] = biological target: Protein arginine N-methyltransferase 9 (Homo sapiens) (UniProt Q6P2P2); assay: Inhibition of PRMT9 (unknown origin) assessed as reduction in incorporation of [3H]-labeled methyl group into biotinylated substrate using [3H-SAM] at 10 uM incubated for 1 hr by scintillation proximity assay; in short: as §1
# [11] = biological target: Histone-lysine N-methyltransferase EHMT2 (Homo sapiens) (UniProt Q96KQ7); assay: Inhibition of G9a (unknown origin) assessed as reduction in incorporation of [3H]-labeled methyl group into biotinylated substrate using [3H-SAM] at 10 uM incubated for 1 hr by scintillation proximity assay; in short: as §1
# Sequence of Histone-lysine N-methyltransferase EHMT2 (Homo sapiens) (Q96KQ7 whole entry): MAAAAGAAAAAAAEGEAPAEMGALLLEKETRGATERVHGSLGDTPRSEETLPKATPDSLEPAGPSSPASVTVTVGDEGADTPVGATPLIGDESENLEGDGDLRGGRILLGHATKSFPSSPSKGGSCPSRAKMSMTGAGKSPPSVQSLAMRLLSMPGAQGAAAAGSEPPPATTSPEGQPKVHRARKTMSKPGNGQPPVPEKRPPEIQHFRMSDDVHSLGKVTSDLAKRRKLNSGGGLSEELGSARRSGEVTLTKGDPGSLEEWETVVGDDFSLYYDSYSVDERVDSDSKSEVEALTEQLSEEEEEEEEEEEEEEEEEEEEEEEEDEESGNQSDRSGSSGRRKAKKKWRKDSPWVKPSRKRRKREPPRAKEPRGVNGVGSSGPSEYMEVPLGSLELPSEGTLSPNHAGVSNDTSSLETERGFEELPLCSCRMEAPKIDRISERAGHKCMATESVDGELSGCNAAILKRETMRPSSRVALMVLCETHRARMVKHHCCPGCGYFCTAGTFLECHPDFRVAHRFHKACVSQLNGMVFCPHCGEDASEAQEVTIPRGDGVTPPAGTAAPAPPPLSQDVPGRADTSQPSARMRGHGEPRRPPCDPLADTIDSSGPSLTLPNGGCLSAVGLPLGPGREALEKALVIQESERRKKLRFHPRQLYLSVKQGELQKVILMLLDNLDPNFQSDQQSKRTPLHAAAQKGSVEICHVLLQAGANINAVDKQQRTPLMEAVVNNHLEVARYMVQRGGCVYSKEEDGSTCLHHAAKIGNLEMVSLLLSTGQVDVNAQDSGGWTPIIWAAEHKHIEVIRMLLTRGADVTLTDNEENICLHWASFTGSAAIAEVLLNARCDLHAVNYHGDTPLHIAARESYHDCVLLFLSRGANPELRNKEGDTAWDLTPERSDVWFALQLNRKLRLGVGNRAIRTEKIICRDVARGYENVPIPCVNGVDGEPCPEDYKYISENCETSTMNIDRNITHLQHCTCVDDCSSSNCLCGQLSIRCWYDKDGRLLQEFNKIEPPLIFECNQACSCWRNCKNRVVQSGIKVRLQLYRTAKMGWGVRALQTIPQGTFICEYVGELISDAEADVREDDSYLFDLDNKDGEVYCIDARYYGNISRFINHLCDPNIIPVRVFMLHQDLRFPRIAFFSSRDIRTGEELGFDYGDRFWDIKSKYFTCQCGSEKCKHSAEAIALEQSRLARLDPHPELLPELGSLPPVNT
# [12] = biological target: Histone-lysine N-methyltransferase SETDB1 (Homo sapiens) (UniProt Q15047); assay: Inhibition of SETDB1 (unknown origin) assessed as reduction in incorporation of [3H]-labeled methyl group into biotinylated substrate using [3H-SAM] at 10 uM incubated for 1 hr by scintillation proximity assay; in short: as §1
# [13] = biological target: Histone-lysine N-methyltransferase 2C (Homo sapiens) (UniProt Q8NEZ4); assay: Inhibition of MLL3 (unknown origin) assessed as reduction in incorporation of [3H]-labeled methyl group into biotinylated substrate using [3H-SAM] at 10 uM incubated for 1 hr by scintillation proximity assay; in short: as §1
# [14] = biological target: Histone-lysine N-methyltransferase KMT5C (Homo sapiens) (UniProt Q86Y97); assay: Inhibition of SUV420H2 (unknown origin) assessed as reduction in incorporation of [3H]-labeled methyl group into biotinylated substrate using [3H-SAM] at 10 uM incubated for 1 hr by scintillation proximity assay
# [15] = biological target: Histone-lysine N-methyltransferase SETD2 (Homo sapiens) (UniProt Q9BYW2); assay: Inhibition of SETD2 (unknown origin) assessed as reduction in incorporation of [3H]-labeled methyl group into biotinylated substrate using [3H-SAM] at 10 uM incubated for 1 hr by scintillation proximity assay; in short: as §1
# [16] = biological target: RNA 5'-monophosphate methyltransferase (Homo sapiens) (UniProt Q7Z5W3); assay: Inhibition of BCDIN3D (unknown origin) assessed as reduction in incorporation of [3H]-labeled methyl group into biotinylated substrate using [3H-SAM] at 10 uM incubated for 1 hr by scintillation proximity assay
# Sequence of RNA 5'-monophosphate methyltransferase (Homo sapiens) (Q7Z5W3 whole entry): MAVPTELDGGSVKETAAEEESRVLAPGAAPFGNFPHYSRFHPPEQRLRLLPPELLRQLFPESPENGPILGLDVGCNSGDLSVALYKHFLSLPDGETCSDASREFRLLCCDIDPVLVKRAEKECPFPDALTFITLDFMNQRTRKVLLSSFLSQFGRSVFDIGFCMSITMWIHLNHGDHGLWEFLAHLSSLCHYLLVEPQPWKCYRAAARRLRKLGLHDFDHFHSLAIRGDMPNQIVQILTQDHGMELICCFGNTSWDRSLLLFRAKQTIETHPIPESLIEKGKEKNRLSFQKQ
# [17] = biological target: Histone-lysine N-methyltransferase NSD3 (Homo sapiens) (UniProt Q9BZ95); assay: Inhibition of NSD3 (unknown origin) at 10 uM using [3H-SAM] and nucleosome as substrate incubated for 1 hr by scintillation proximity assay; in short: as §1
# Sequence of Histone-lysine N-methyltransferase NSD3 (Homo sapiens) (Q9BZ95 whole entry): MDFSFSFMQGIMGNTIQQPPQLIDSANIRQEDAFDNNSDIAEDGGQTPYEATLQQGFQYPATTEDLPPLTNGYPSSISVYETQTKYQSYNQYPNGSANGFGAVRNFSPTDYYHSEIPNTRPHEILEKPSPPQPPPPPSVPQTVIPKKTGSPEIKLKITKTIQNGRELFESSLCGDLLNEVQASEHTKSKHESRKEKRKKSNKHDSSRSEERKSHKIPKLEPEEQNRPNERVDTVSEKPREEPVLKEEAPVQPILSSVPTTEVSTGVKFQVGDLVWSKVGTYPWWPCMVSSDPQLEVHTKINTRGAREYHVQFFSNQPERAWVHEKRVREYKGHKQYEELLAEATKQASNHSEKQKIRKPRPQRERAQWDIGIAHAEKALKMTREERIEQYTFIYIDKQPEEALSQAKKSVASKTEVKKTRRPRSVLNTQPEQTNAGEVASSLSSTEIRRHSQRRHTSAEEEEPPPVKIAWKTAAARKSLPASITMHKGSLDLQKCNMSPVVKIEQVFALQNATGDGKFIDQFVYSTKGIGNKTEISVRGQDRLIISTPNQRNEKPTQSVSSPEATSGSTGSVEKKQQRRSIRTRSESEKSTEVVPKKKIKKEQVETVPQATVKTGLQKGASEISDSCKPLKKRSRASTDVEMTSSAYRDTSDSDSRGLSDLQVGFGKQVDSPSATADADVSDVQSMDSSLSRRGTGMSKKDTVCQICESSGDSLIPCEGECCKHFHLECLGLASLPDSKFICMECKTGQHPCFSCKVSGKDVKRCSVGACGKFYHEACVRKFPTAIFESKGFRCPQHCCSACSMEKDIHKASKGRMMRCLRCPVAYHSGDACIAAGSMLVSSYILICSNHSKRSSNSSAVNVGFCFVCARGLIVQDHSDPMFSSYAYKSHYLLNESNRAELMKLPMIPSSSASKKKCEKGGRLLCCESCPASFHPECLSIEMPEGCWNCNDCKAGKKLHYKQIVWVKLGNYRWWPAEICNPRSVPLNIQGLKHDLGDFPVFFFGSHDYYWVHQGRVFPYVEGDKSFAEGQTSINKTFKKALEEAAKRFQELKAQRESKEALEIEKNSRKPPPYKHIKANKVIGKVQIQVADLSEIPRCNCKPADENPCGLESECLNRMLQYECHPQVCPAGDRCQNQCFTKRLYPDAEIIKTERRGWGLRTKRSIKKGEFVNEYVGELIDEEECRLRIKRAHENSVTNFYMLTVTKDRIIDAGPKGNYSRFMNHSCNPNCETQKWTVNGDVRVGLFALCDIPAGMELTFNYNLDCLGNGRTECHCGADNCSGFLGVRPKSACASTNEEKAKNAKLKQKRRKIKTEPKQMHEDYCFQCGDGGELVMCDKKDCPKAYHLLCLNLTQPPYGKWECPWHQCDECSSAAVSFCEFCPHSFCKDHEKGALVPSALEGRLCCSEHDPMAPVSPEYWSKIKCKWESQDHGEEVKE
# [18] = biological target: Histone-lysine N-methyltransferase ASH1L (Homo sapiens) (UniProt Q9NR48); assay: Inhibition of ASH1L (unknown origin) at 10 uM using [3H-SAM] and nucleosome as substrate incubated for 1 hr by scintillation proximity assay; in short: as §1
# [19] = biological target: T3, Protein arginine N-methyltransferase 3; assay: Inhibition of PRMT3 (unknown origin) assessed as reduction in incorporation of [3H]-labeled methyl group into biotinylated substrate using [3H-SAM] at 50 uM incubated for 1 hr by scintillation proximity assay relative to control; in short: as §1
# [20] = biological target: T1, Protein arginine N-methyltransferase 6; assay: Inhibition of PRMT6 (unknown origin) assessed as reduction in incorporation of [3H]-labeled methyl group into biotinylated substrate using [3H-SAM] at 50 uM incubated for 1 hr by scintillation proximity assay relative to control; in short: as §1
# [21] = biological target: Histone-lysine N-methyltransferase SETD7 (Homo sapiens) (UniProt Q8WTS6); assay: Inhibition of SETD7 (unknown origin) at 50 uM assessed as reduction in incorporation of [3H]-labeled methyl group into biotinylated substrate using [3H-SAM] at 50 uM incubated for 1 hr by scintillation proximity assay relative to control; in short: as §1
# Sequence of Histone-lysine N-methyltransferase SETD7 (Homo sapiens) (Q8WTS6 whole entry): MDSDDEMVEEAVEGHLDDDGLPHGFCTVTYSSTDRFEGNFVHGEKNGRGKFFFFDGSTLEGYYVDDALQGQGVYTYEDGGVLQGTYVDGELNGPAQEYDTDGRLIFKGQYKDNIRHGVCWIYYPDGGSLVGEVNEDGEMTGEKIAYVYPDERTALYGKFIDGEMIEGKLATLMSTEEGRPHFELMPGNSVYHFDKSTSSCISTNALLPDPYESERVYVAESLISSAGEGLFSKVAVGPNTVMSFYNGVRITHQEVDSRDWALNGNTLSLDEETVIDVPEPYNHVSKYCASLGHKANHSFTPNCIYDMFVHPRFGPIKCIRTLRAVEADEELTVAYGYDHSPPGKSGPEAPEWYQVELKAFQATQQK
# Homo sapiens [22] = species: Homo sapiens; assay: Inhibition of DNMT3A/3L (unknown origin) at 50 uM using un-biotinylated Poly(2'-deoxyinosinic-2'-deoxycytidylic acid) substrate using [3H-SAM] at 50 uM incubated for 1 hr by scintillation proximity assay relative to control; in short: as §1
smiles,measurement,setting,value
C=CC(=O)Nc1cccc(-c2c[nH]cc2CN(C)CCN)c1,inhibition,[1],> 90%
same,Activity,[2],Active
same,Activity,[3],inactive
same,pIC50,[4],7.00
same,Ratio IC50,Homo sapiens [5],27
same,Ratio IC50,Homo sapiens [6],6
same,pIC50,[7],5.25
same,inhibition,[7],Dose-dependent effect
same,inhibition,[8],inactive
same,Activity,MCF7,Non-Toxic
same,inhibition,[9],> 90%
same,inhibition,[10],inactive
same,inhibition,[11],inactive
same,inhibition,[12],inactive
same,inhibition,[13],inactive
same,inhibition,[14],inactive
same,inhibition,[15],inactive
same,inhibition,[16],inactive
same,inhibition,[17],inactive
same,inhibition,[18],inactive
same,inhibition,[19],> 50%
same,inhibition,[20],> 50%
same,inhibition,[21],> 50%
same,inhibition,Homo sapiens [22],> 50%
